# Screens (PubChem BioAssay)
# In the library only some 1.2% were active in any assay of this set; here they are far more common.
# ARNT-TACC3 inh: disruptors of ARNT/TACC3 protein interaction, primary screen, biochemical, AlphaScreen, single concentration | Transforming acidic coiled-coil-containing protein 3 (Homo sapiens), Q9Y6A5 | AlphaScreen His-ARNT PAS-B/GST-TACC3 binding, luminescence; TACC3 fragment carries E629A point mutation | inhibition, % at 9.99 µM | 0.66% of 390,000 active | AID 623870, 2012;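 active = mean inhibition of replicates at least 50% and at least half of replicates each reaching 50%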;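 note: 0% = complete ARNT plus TACC3 wells and 100% = ARNT alone without TACC3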
# CAL PDZ FP-1: CAL PDZ peptide-binding inhibitors, primary screen, biochemical, fluorescence polarization, Cer-tagged CAL PDZ, HTS | Golgi-associated PDZ and coiled-coil motif-containing protein (Homo sapiens), Q9HD26 | purified CAL PDZ, TMR-peptide fluorescence polarization, 1 h | inhibition, % at 20 µM | 0.02% of 330,000 active | AID 504414, 2011;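 active = highest replicate inhibition of at least 40%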;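 note: plate controls were DMSO neutral control wells for no effect and unlabeled competitor peptide control wells for full effect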
#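 Material: tagged CAL PDZ domain; buffer or medium: 25 mM sodium phosphate pH 7.4, 150 mM NaCl, TCEP, IgG, Thesit; compound dosing: single point, 20 µM; schedule: 1 h incubation at room temperature before polarization reading; measured by: FP readout, S and P plane fluorescence; read-out basis: percent inhibition from loss of millipolarization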
# CAL PDZ FP-2: untagged CAL PDZ binding inhibitors, primary screen, biochemical, fluorescence polarization, HTS; Golgi-associated PDZ and coiled-coil motif-containing protein (Homo sapiens), Q9HD26; purified CAL PDZ, TMR-peptide fluorescence polarization, 1 h; inhibition, % at 24.9 µM; 0.92% of 300,000 active; AID 602252, 2012;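 active = mean inhibition of at least 30% with at least half of replicates also reaching 30%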;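 note: 0% = DMSO neutral control and 100% = excess unlabeled competitor peptide PRC23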
# ARNT Alpha ctr: AlphaScreen signal interference compounds, dose response, artefact control for ARNT-TACC3 interaction inhibitor project, biochemical, luminescence, cherry-pick; shares compounds with ARNT-TACC3 inh; His-ARNT PASB-GST AlphaScreen artifact counter-screen; AC50, µM (series often up to 68 µM), for inactives: at the top dose activity change, negative = signal decrease; 50% of 1,200 active; AID 651705, 2012;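 active = every separate test run was called active for a drop in luminescence, with AC50 within twice the top valid dose, actives reach about 71 µM in these data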
# An asterisk follows results filed as active; x = no result given; [ ] = another dose, or the depositor's remark.
SMILES,ARNT-TACC3 inh,CAL PDZ FP-1,CAL PDZ FP-2,ARNT Alpha ctr
CC(C)(C)c1ccc(C(=O)Nc2ccc(N3CCOCC3)cc2)cc1,1,-3,-1,x
COc1ccc(Cc2nnc(N/N=C(\C)c3ccccc3)[nH]c2=O)cc1OC,47*,0,-1,-14%
COc1ccc2cc(S(=O)(=O)N3CCN(C)CC3)ccc2c1,x,-2,7,x
CO[C@@H](CN(C)C(=O)c1cnccn1)[C@H](C)CN([C@@H](C)CO)S(=O)(=O)c1ccc(Cl)cc1,-4,x,x,x
COC(=O)[C@H](C)N(Cc1ccc(Cl)c(Cl)c1)S(=O)(=O)CCN1CCN(c2ccccc2)CC1,4,-1,0,x
O=C(C[C@@H]1C=C[C@@H](NC(=O)Nc2ccc3c(c2)OCO3)[C@H](CO)O1)NCc1ccc(Cl)cc1,16,x,x,x
C[C@@H]1CCCCO[C@H](CN(C)S(C)(=O)=O)[C@@H](C)CN([C@H](C)CO)C(=O)c2cc(NC(=O)CCC(F)(F)F)ccc2O1,-6,x,x,x
Cn1c2ccc(F)cc2c2nnc(SCC(=O)Nc3cccc(O)c3)nc21,9,x,1,x
COc1ccc(CN(C)C[C@H]2Oc3c(NS(C)(=O)=O)cccc3C(=O)N([C@H](C)CO)C[C@@H]2C)cc1,11,x,x,x
CCC(COC)Oc1cc(NCc2ccccc2)c2ncn(C(C)C)c2c1 (stereo not given),56*,0,2,34µM*
CC(=O)NC(c1cc(Cl)c2cccnc2c1O)C(C)C (stereo not given),58*,0,6,38µM*
COc1ccc(S(=O)(=O)Nc2ccc3c(c2)C(=O)N([C@H](C)CO)C[C@@H](C)[C@@H](CN(C)C(=O)Nc2ccc(F)cc2)O3)cc1,-8,x,x,x
C[C@H]1CN([C@@H](C)CO)C(=O)Cc2cc(NC(=O)Nc3cccc4ccccc34)ccc2O[C@H]1CN(C)CC1CCCCC1,52*,x,x,-31%[42 µM]
O=C(N/N=C/c1ccc2ncccc2c1)c1ccco1,x,-1,5,x
Oc1c(C(c2ccccc2Cl)N2CCCC2)ccc2cccnc12 (stereo not given),74*,-3,-6,8.4µM*
Cc1nn(-c2ccccc2)c2c1C(c1ccncc1)C(C#N)=C(N)O2 (stereo not given),10,-1,1,x
O=C(C[C@@H]1CC[C@H]2[C@@H](COC[C@H](O)CN2Cc2cccc(C(F)(F)F)c2)O1)NCCc1ccncc1,11,x,x,x
c1ccc(-c2nnc(-c3ccccn3)nc2N2CCC(C3CCCCC3)C2)cc1 (stereo not given),x,x,x,5.3µM*
Cc1c(CCC(=O)O)c(=O)oc2c(C)c3occ(-c4ccc(Br)cc4)c3cc12,56*,-8,-15,52µM*
CNc1nc(-c2ccccn2)nnc1-c1ccccc1,64*,-2,0,3µM*
CCN(CC)CCCNc1nc(-c2ccccc2)nc2ccccc12,-3,-1,3,x
CC(C)C(=O)Nc1ccc2c(c1)C(=O)N(C)[C@@H]1CC[C@@H](CC(=O)N[C@H](C)c3ccccc3)O[C@H]1CO2,3,x,x,x
C[C@@H]1CCCCO[C@@H](CN(C)Cc2ccccc2)[C@H](C)CN([C@@H](C)CO)C(=O)c2cc(NC(=O)Nc3ccc4c(c3)OCO4)ccc2O1,17,x,x,x
